Where “and” joins values, the source holds several entries; their conditions need not be identical. Equal entries are not always repeated. Calls of active or inactive are those of the source. No cut-off for these calls is given here.
Key:
[1] = Dose required (i.v.) to reduce the lowering of arterial blood pressure caused by PAF in rats.; conditions: Rattus norvegicus
Mus musculus [2] = assay: Compound was evaluated for the inhibition of PAF-induced mortality in mice, after intravenous administration of the drug; assay type: functional; conditions: read-out: ID50 (the source's name)
Mus musculus [3] = species on record: Mus musculus; assay: Percent protection of PAF-induced mortality in mice after 5 hr; assay type: functional; set-up: concentration or dose not given beside the values
In short: (§1)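 Duration study in male Swiss mice (22–26 g). Single 1 mg/kg iv dose of test compound at time 0. C18-PAF 100 µg/kg plus propranolol 1 mg/kg given iv via tail vein at the stated time after dosing, 10–40 mice per time point.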

Mus musculus [4] = species on record: Mus musculus; assay: Percent protection of PAF-induced mortality in mice after 3h; assay type: functional; set-up: concentration or dose not given beside the values
In short: as §1

Mus musculus [5] = species on record: Mus musculus; assay: Percent protection of PAF-induced mortality in mice after 0.5 hr; assay type: functional; set-up: concentration or dose not given beside the values
In short: as §1

Mus musculus [6] = species on record: Mus musculus; assay: Percent protection of PAF-induced mortality in mice after 24 hr; assay type: functional; set-up: concentration or dose not given beside the values
In short: as §1

Mus musculus [7] = species on record: Mus musculus; assay: Percent protection of PAF-induced mortality in mice after 17h; assay type: functional; set-up: concentration or dose not given beside the values
In short: as §1

Mus musculus [8] = species on record: Mus musculus; assay: Percent protection of PAF-induced mortality in mice after 2 hr; assay type: functional; set-up: concentration or dose not given beside the values
In short: as §1

Mus musculus [9] = species on record: Mus musculus; assay: Percent protection of PAF-induced mortality in mice after 7 hr; assay type: functional; set-up: concentration or dose not given beside the values
In short: as §1

Mus musculus [10] = species on record: Mus musculus; assay: Percent protection of PAF-induced mortality in mice after 5h; NP means no protection; assay type: functional, organism-based
In short: (§2)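 Male Swiss mice (22–26 g) given compound as a single 1 mg/kg iv dose at time 0. At the stated time, C18-PAF 100 µg/kg plus propranolol 1 mg/kg injected into a lateral tail vein. […] 10–40 mice per time point.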

Mus musculus [11] = species on record: Mus musculus; assay: Percent protection of PAF-induced mortality in mice after 7h; NP means no protection; assay type: functional, organism-based
In short: as §2

| SMILES | ID50 [1] | ED50 (Mus musculus [2]) [mg/kg] | Protection (Mus musculus [3]) [%] | Protection (Mus musculus [4]) [%] | Protection (Mus musculus [5]) [%] | Protection (Mus musculus [6]) [%] | Protection (Mus musculus [7]) [%] | Protection (Mus musculus [8]) [%] | Protection (Mus musculus [9]) [%] | Protection (Mus musculus [10]) | Protection (Mus musculus [11]) |
| --- | --- | --- | --- | --- | --- | --- | --- | --- | --- | --- | --- |
| CC[n+]1ccccc1CN(C(C)=O)C(=O)OCC1COC(OCCC(c2ccccc2)c2ccccc2)C1 (configuration not stated) | 0.11 mg/kg |  |  |  |  |  |  |  |  |  |  |
| CCCCCCCCCCCCCCCCCCOC1CC(COC(=O)N(Cc2cccc[n+]2CC)C(C)=O)CO1.[Cl-] (configuration not stated) | 0.026 mg/kg and 0.025 mg/kg | 0.023 | 100 | 100 | 100 | 48 | 81 | 100 | 95 |  |  |
| CC[n+]1ccccc1CN(C(C)=O)C(=O)OCC1COC(OCCCCCCOCCCCCc2ccccc2)C1.[I-] (configuration not stated) | 0.021 mg/kg | 0.0083 | 89 | 100 | 100 | 38 | 38 | 100 | 80 |  |  |
| CC[n+]1ccccc1CN(C(C)=O)C(=O)OCC1COC(OCCCc2ccccc2)C1 (configuration not stated) | 0.12 mg/kg |  |  |  |  |  |  |  |  |  |  |
| CC[n+]1ccccc1CN(C(C)=O)C(=O)OCC1COC(OCCC(C)C)C1 (configuration not stated) | 0.21 mg/kg |  |  |  |  |  |  |  |  |  |  |
| CC[n+]1ccccc1CN(C(C)=O)C(=O)OCC1COC(OCCCCCCOCCCc2ccccc2)C1.[I-] (configuration not stated) | 0.06 mg/kg | 0.073 |  | 50 |  |  |  | 100 |  | inactive |  |
| CCOC1CC(COC(=O)N(Cc2cccc[n+]2CC)C(C)=O)CO1 (configuration not stated) | 2.3 mg/kg |  |  |  |  |  |  |  |  |  |  |
| CCCCCCCCCCCCCCCCCCOC1C[C@H](COC(=O)N(Cc2cccc[n+]2CC)C(C)=O)CO1.[I-] (some centres not stated) | 0.031 mg/kg | 0.012 | 100 |  |  | 60 | 93 |  | 100 |  |  |
| CCCCCCCCCCCCCCCCCC1CC(COC(=O)N(Cc2cccc[n+]2CC)C(C)=O)CO1.[I-] (configuration not stated) | 0.05 mg/kg | 0.36 |  | 16 | 100 |  |  | 16 |  | inactive |  |
| CCCCCCCCCCOCCCCCCOC1CC(COC(=O)N(Cc2cccc[n+]2CC)C(C)=O)CO1.[I-] (configuration not stated) | 0.004 mg/kg | 0.0064 | 100 | 100 | 100 | 51 | 40 | 100 | 88 |  |  |
| CCCCCCCCCCCCCCCCOC1CC(COC(=O)N(Cc2cccc[n+]2CC)C(C)=O)CO1.[I-] (configuration not stated) | 0.01 mg/kg | 0.024 | 61 | 88 | 100 | 44 | 65 | 100 | 64 |  |  |
| CC[n+]1ccccc1CN(C(C)=O)C(=O)OCC1COC(OCCCCCCCCCCCCCCCCOC)C1.[I-] (configuration not stated) | 0.04 mg/kg | 0.0076 | 59 | 66 | 100 |  |  | 100 |  |  | inactive |
| CCCCCCCCCCCCCCCCCCOCC1CC(COC(=O)N(Cc2cccc[n+]2CC)C(C)=O)CO1.[Cl-] (configuration not stated) | 0.011 mg/kg | 0.026 | 100 | 100 |  | 33 | 44 |  | 100 |  |  |
| CCCCCCCCCCCCCCCCCCNC(=O)OCC(COC(=O)N(Cc1cccc[n+]1CC)C(C)=O)OC.[Cl-] (configuration not stated) [CV-6209] | 0.0078 mg/kg | 0.022 | 100 | 100 | 100 | 48 | 95 | 100 | 100 |  |  |
| CCCCCCCCCCCCCCCCCCO[C@@H]1C[C@H](COC(=O)N(Cc2cccc[n+]2CC)C(C)=O)CO1.[I-] | 0.066 mg/kg | 0.03 |  |  |  | 38 | 67 |  | 100 |  |  |
| C=CCCCCCCOCCCCCCOC1CC(COC(=O)N(Cc2cccc[n+]2CC)C(C)=O)CO1.[I-] (configuration not stated) | 0.063 mg/kg | 0.024 | 63 | 88 |  |  | 20 | 100 | 40 |  |  |
| CCCCCCCCCCCCCCCCOCC1CC(COC(=O)N(Cc2cccc[n+]2CC)C(C)=O)CO1.[Cl-] (configuration not stated) | 0.027 mg/kg | 0.031 | 54 | 75 |  | 17 | 44 | 100 | 65 |  |  |
| CCCCCCCCCCCCCCCCCCCCOC1CC(COC(=O)N(Cc2cccc[n+]2CC)C(C)=O)CO1 (configuration not stated) | 0.048 mg/kg |  |  |  |  |  |  |  |  |  |  |
| CC[n+]1ccccc1CN(C(C)=O)C(=O)OCC1COC(OCCCCCCOCc2ccc(-c3ccccc3)cc2)C1 (configuration not stated) | 0.012 mg/kg |  |  |  |  |  |  |  |  |  |  |
